# Assay outcomes from PubChem BioAssay.
# SR-BI HDL uptake: inhibitors of SR-BI mediated HDL lipid uptake, primary screen, ldlA[mSR-BI] cells, fluorescence, single point; Scavenger receptor class B member 1 (Mus musculus), Q61009; ldlA[mSR-BI] CHO cells, DiI-HDL uptake fluorescence, 3 h; 320,000 tested, 0.96% active; inhibition, % at 12.5 µM; AID 488896, 2010;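 active = mean replicate inhibition of at least 70% and a set share of replicates each scoring 70 or more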
# Xi reactivation: activators of inactive X chromosome reactivation, primary screen, imaging, XiGFP fibroblasts, GFP high-content imaging, set 2; AID 743238, 2013; 360,000 tested, 0.055% active; activation, % at 7.58 µM; XiGFP mouse fibroblasts, % GFP-positive cells imaging, 3 d; cells co-treated with 5-aza-dC sensitizer; scaled so ellipticine positive control = 100%;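 active = mean normalized replicate activation at least 10% and every replicate at or above 10%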
#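 System: 68-5-11 XiGFP fibroblast line; Timing: 3 days compound exposure; Compound dosing: one concentration, pinned; Benchmarks: positive control ellipticine, 6 µM final; Buffer or medium: DMEM containing 5-aza-dC.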
# ARNT-TACC3 inh: disruptors of ARNT/TACC3 protein interaction, primary screen, biochemical, AlphaScreen, single concentration; 390,000 tested, 0.66% active; inhibition, % at 9.99 µM; AlphaScreen His-ARNT PAS-B/GST-TACC3 binding, luminescence; TACC3 fragment carries E629A point mutation; AID 623870, 2012;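 active = mean inhibition of replicates at least 50% and at least half of replicates each reaching 50%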
# SR-BI uptake up: activators of SR-BI mediated DiI-HDL uptake, primary screen, ldlA[mSR-BI] CHO cells, DiI fluorescence | 3 h; 100 = double the neutral-control signal | activation, % at 12.5 µM | 320,000 tested, 0.096% active;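 active = mean replicate activation of at least 60% and every replicate at or above 60%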
#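 Test system: SR-BI-overexpressing, LDLR-lacking CHO cells; Medium: Ham's F12 with 0.5% BSA, HEPES 25 mM, pH 7.4; Schedule: 3 h, 37 °C; Technique: bottom-read fluorescence, 550/595 nm.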
# sPLA2-III inh: human group III sPLA2 inhibitors, primary screen, biochemical, QFRET, BODIPY PC-A2 liposome substrate; Group 3 secretory phospholipase A2 (Homo sapiens), Q9NZ20; QFRET BODIPY PC-A2 liposome hydrolysis, fluorescence; inhibition, % at 12.2 µM; 370,000 tested, 0.56% active; AID 743126, 2013;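 active = inhibition above mean plus 3 SD of compounds lying within the high and low control bounds, cut at about 19% in these data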
# Target sequence (Q9NZ20 whole entry, looked up): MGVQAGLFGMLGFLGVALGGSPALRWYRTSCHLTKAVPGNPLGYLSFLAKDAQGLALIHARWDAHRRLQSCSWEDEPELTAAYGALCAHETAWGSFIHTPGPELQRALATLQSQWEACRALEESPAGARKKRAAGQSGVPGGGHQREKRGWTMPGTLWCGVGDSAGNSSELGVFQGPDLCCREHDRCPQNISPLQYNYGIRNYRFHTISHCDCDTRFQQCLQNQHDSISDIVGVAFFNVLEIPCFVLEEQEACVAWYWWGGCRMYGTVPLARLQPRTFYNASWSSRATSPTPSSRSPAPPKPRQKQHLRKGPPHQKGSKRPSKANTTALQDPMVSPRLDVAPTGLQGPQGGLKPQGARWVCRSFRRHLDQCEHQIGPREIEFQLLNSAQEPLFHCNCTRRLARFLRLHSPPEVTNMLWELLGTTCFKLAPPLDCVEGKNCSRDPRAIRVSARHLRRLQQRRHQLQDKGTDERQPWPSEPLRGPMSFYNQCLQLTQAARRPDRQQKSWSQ
# NSD2 inh: NSD2 histone methyltransferase inhibitors, primary screen, biochemical, AlphaScreen, single concentration, set 2 | Histone-lysine N-methyltransferase NSD2 (Homo sapiens), O96028 | NSD2 peptide methylation, 120 min | inhibition, % at 12.5 µM | 310,000 tested, 0.54% active; in the data active = inhibition above about 50%
# Numbers stand for hits; . = inactive; / = no result given. Most compounds without a hit are left out; they make up all but 2% or so of the library.
SMILES,SR-BI HDL uptake,Xi reactivation,ARNT-TACC3 inh,SR-BI uptake up,sPLA2-III inh,NSD2 inh
CCNc1nc(NC(C)C)nc(N(C)C#N)n1,.,.,.,.,.,.
C[C@@H]1CN([C@@H](C)CO)C(=O)c2ccccc2-c2ccccc2CO[C@H]1CN(C)C(=O)c1ccc(F)cc1,/,.,.,/,/,/
CC1Nc2ncnc(N3CCOCC3)c2N(Cc2ccccc2)C1=O (centres undefined),.,.,23,.,.,/
CCOC(=O)c1ccc(N/C=C\C(=O)c2cccc(OC)c2)cc1,.,.,.,.,.,.
COc1ccc(-c2cc(C(=O)Nc3c(Cl)cc(Cl)cc3Cl)c3ccccc3n2)cc1OC,.,.,.,.,.,.
CCC(=O)N1CCN(c2ccc(Cl)cc2NC(=O)c2ccc(N3CCCC3)c([N+](=O)[O-])c2)CC1,76,/,.,.,.,.
COC(=O)C1CN(S(=O)(=O)c2ccc(C)cc2)CCN1S(=O)(=O)c1ccc(C)cc1 (centres undefined),.,/,.,.,.,.
O=C(N/N=C/c1sc(=O)n(-c2ccccc2)c1Cl)c1ccccc1,85,.,.,.,.,.
COc1ccc(-c2oc(/N=C/N3CCOCC3)c(C#N)c2-c2ccc(OC)cc2)cc1,72,/,.,.,.,.
COc1ccccc1NC(=O)CN1CCN(CC(=O)Nc2ccc(F)cc2)CC1,.,/,.,.,.,.
COc1ccc(/C=N/NC(=O)c2cccc([N+](=O)[O-])c2)c2ccccc12,75,.,.,.,.,.
COCC(=O)Nc1cc(C)cn(Cc2cccc(C(F)(F)F)c2)c1=O,.,.,.,.,.,.
Cc1nnc(SC(C)C(=O)Nc2ncc(Cl)cc2Cl)n1Cc1ccccc1 (centres undefined),.,/,.,.,.,.
CCOC(=O)c1c(NC(C)=O)sc2c(OCC(O)CN(CC)CC)c(Br)ccc12 (centres undefined),83,.,.,.,.,.
COc1ccc(Nc2nc(-c3cccc(OC)c3O)nc3ccccc23)cc1,83,.,.,.,.,.
COc1cccc(/C=N/NC(=O)c2ccc(=O)n(C)c2)c1O,.,.,.,.,.,.
CCOC(=O)CCn1nnc(N)n1,.,/,.,.,.,.
CCSc1nc2cc(OC)c(OC)cc2c(=O)n1CCc1ccccc1,71,/,.,.,.,.
Cc1ccc(Cl)c2c(N=Nc3ccccc3)c(O)[nH]c12,.,27,.,.,.,.
C/C(CCc1ccc2c(c1)OCO2)=N\NC(=S)NC(C)C,77,.,.,.,.,.
Cc1ccc(Nc2nc(N)nc(CN3CCCCCC3)n2)cc1,.,/,50,.,.,.
CC(=O)Nc1ccc(C(=O)N/N=C/c2cc(Br)cc(Br)c2O)cc1,135.1,.,.,.,.,.
COC(=O)c1c(NC(=O)c2ccccc2)sc2c1CC(C)(C)OC2,73,/,.,.,.,.
O=C(NN=Cc1ccccc1OC(F)F)c1cccc(S(=O)(=O)N2CCCC2)c1,72,.,.,.,.,.
C[C@@H]1CN([C@H](C)CO)C(=O)c2cc(NS(C)(=O)=O)ccc2O[C@@H](C)CCCCO[C@@H]1CN(C)C(=O)CCC(F)(F)F,/,.,.,/,/,/
SMILES,SR-BI HDL uptake,Xi reactivation,ARNT-TACC3 inh,SR-BI uptake up,sPLA2-III inh,NSD2 inh
CN1CCN(C(=O)c2cc3c(c(-c4cccc(-c5cccnc5)c4)n2)[C@@H](CCO)N(C(=O)CC2CC2)C3)CC1,/,.,.,/,.,/
CCCCOc1ccc(C(=O)NCC(=O)NC2CC2)cc1,.,.,.,.,.,.
CCOC(=O)Nc1nc(-c2ccccc2)c(C(=O)c2ccc(Cl)cc2)s1,83,/,.,.,.,.
CC(C)(C)[S@@](=O)N1Cc2cc(C(=O)N[C@H]3CCN(Cc4ccccc4)C3)nc(-c3cccc(-c4ccncc4)c3)c2[C@H]1CCO,/,.,/,/,/,/
CON/C=C(\C=Nc1ccc(Cl)cc1)c1ncc(C(F)(F)F)cc1Cl,73,/,.,.,.,.
C/C(=N\NC(=O)c1ccccc1)c1c(C)[nH]n(-c2ccccc2)c1=O,126,.,42,.,.,.
COc1ccc2oc(-c3ccc(NC(=O)c4ccc(N5CCOCC5)c([N+](=O)[O-])c4)cc3)nc2c1,.,/,.,.,.,.
COc1ccccc1/C=C/C(=O)Nc1cccc(S(=O)(=O)NC2=NCCCCC2)c1,72.4,.,.,.,.,.
COc1ccc(-c2sc3ccccc3c2/C=C/c2ccc(OC)c(OC)c2)cc1,82,.,.,.,.,/
Cc1nc(NC(=O)CC(C)C)sc1-c1csc(Nc2ccc(Cl)cc2)n1,73,.,.,.,.,/
CCOC(=O)N1CCN(C(=O)CCCn2nc(C)c3sc4ccccc4c3c2=O)CC1,.,/,.,.,.,.
O=C1c2ccccc2C(=O)N1CCSc1ncn[nH]1,.,/,.,.,.,.
O=C(c1ccc(S(=O)(=O)N2CCCC2)cc1)N1CCCc2ccccc21,77,/,.,.,.,.
CCCCCC(=O)Nc1nc(C)c(-c2csc(Nc3cc(Cl)ccc3C)n2)s1,79,.,.,.,.,/
COc1ccccc1-n1cc(C(=O)NCC(=O)N2CCN(Cc3ccccc3)CC2)c2ccccc2c1=O,.,.,.,.,.,.
CCN(C[C@H]1N[C@H](CO)[C@@H]1c1ccc(C2=CCCC2)cc1)C(=O)c1ccncc1,/,.,.,/,/,/
CCOc1ccc2[nH]c(C(=O)N/N=C/c3ccccc3OC)cc2c1,.,.,.,.,.,.
NNC(=O)c1sc(-c2ccc(Cl)cc2)cc1N,110,19,.,.,.,.
CCC(C(=O)Nc1cccnc1Cl)c1ccccc1 (centres undefined),.,.,.,.,.,.
S=c1[nH]nc(-c2ccccn2)n1/N=C/c1ccc(-c2ccccc2Cl)o1,.,.,56,.,.,.
COc1ccc(/C=N/NC(=O)c2ccncc2)cc1[N+](=O)[O-],.,.,.,.,.,.
